{
  "source": "paper PMC4021855",
  "about": "(Nature chemical biology, 2013)",
  "key": {"[1]": {"system": "H226 cells", "experiment": "Transwell cell migration assay", "format": "cell-based, human", "how_it_was_run": "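H226 cells (1×10^5 per well) placed in the top chamber of a laminin-coated (10 μg/ml) 8.0 μm polycarbonate Transwell and left to migrate for 12 h with test compound. Migrated cells fixed in 70% methanol and stained with hematoxylin. Non-migrants swabbed off; cells counted in 3 random ×20 fields.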"}, "[2]": {"system": "H226 cells", "experiment": "Matrigel invasion assay", "format": "cell-based, human", "how_it_was_run": "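Upper chamber of Transwell (8.0 μm pore polycarbonate) coated with Matrigel 1 mg/ml in cold serum-free medium and set 4 h at 37°C. H226 cells seeded on top; lower chamber held medium with laminin 10 μg/ml. Cells exposed to test compound for 24 h. Invaded cells fixed in 70% methanol, hematoxylin-stained, and counted in 3 random ×20 fields. Mean ± s.d.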"}, "[3]": {"biological_target": "T1, KRS–LR interaction (Homo sapiens, UniProt Q15046)", "T1 sequence (Q15046 whole entry)": "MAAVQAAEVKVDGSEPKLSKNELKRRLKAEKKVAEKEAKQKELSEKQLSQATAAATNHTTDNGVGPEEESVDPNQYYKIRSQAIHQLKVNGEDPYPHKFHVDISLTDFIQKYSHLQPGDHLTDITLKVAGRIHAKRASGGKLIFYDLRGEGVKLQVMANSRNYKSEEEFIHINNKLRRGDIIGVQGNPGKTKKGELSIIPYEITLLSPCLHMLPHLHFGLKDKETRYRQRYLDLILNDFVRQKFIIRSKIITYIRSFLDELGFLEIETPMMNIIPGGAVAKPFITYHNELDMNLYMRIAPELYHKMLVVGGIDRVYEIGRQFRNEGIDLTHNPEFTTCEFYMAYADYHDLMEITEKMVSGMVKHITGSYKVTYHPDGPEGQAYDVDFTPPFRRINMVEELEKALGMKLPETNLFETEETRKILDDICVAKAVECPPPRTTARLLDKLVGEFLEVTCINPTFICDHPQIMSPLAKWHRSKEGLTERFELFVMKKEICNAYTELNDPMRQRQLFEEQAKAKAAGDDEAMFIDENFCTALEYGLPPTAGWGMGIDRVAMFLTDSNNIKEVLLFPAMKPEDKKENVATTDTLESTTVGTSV", "experiment": "Yeast two-hybrid", "format": "cell-based", "settings": "Y2H, 50 μg/ml, 6-day incubation", "how_it_was_run": "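Yeast EGY/SH cells co-expressing LexA–KRS and B42–LR grown in galactose medium lacking Ura, His, Trp and Leu, with compound at 50 μg/ml final. OD540 read after 6 days.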"}, "[4]": {"system": "67LR", "experiment": "Membranous 67LR level by immunoblotting", "format": "cell-based"}, "[5]": {"biological_target": "KRS–67LR interaction (Homo sapiens, UniProt Q15046)", "sequence (Q15046 whole entry)": "as above", "experiment": "In vitro pull-down and IP assays", "format": "binding", "how_it_was_run": "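In vitro: 37LRP radiolabelled by coupled transcription/translation, mixed with 1 μg GST–KRS plus test compound, then GST pull-down; bound 37LRP detected by autoradiography. IP: Myc-KRS-transfected H226 cells pretreated with laminin 10 μg/ml for 1 h in serum-free medium, then test compound for 4 h. Lysates or membrane/cytosol fractions then used for IP and immunoblotting.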"}, "[6]": {"system": "MMP-2", "experiment": "MMP-2 zymography", "format": "cell-based", "how_it_was_run": "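H226 cells treated with laminin (10 μg/ml) plus test compound for 12 h. Conditioned-medium proteins run on 10% SDS-PAGE containing 1 mg/ml gelatin. Gel incubated in reaction buffer; gelatinolytic zone of MMP-2 visualised by Coomassie Blue staining.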"}, "[7]": {"system": "H226 cells", "experiment": "Total protein synthesis", "format": "cell-based, human", "how_it_was_run": "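Compound-treated H226 cells held 30 min in Met-free medium, then labelled with [³⁵S]Met for 2 h. Cells returned to complete medium for 4 h, then lysed; radioactivity measured by scintillation counting. Lys variant used Lys-free medium and [³H]Lys.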"}, "[8]": {"system": "Tg(MMTV-PyVT) mouse", "experiment": "Tg", "format": "in vivo", "settings": "100 mg/kg intraperitoneally every other day for 6 weeks"}, "[9]": {"biological_target": "KRS1–207 (Homo sapiens, UniProt Q15046)", "sequence (Q15046 1-207)": "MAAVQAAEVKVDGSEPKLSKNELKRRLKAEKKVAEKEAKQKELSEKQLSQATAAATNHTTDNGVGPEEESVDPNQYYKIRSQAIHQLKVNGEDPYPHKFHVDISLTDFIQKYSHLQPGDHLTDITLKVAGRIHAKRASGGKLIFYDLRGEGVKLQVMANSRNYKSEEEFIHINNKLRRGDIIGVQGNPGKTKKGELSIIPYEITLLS", "experiment": "SPR binding analysis", "how_it_was_run": "(§1)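 Proteins immobilised at 30 μg/ml in 10 mM sodium acetate pH 5.0 on a CM5 chip: His-KRS WT, 1–207 and 220–597, plus GST-37LRP. Test compound in PBS with 0.05% Tween 20 and 2% DMSO, flowed at 20 μl/min, 25°C; binding read as RU change. For GST-tagged proteins, GST-only RU subtracted. Apparent constants fitted to 1:1 binding with drifting baseline.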"}, "[10]": {"biological_target": "KRS (Homo sapiens, UniProt Q15046)", "sequence (Q15046 whole entry)": "as the sequence (Q15046 whole entry) above", "experiment": "KRS aminoacylation enzymatic assay", "format": "biochemical", "settings": "0 to 40 μM", "how_it_was_run": "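KRS pre-incubated with test compound (0 to 40 μM final) for 30 min at 4°C before the aminoacylation reaction. Reaction aliquots quenched and precipitated on filter plates, washed, eluted with 0.2 M NaOH, and counted on a scintillation plate reader.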"}, "[11]": {"experiment": "Hematological metrics and blood chemistry in ICR mice", "format": "in vivo, mouse", "settings": "high doses"}, "[12]": {"experiment": "Pharmacokinetics analysis in male ICR mice", "format": "in vivo, mouse", "settings": "3 mg/kg", "how_it_was_run": "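Male ICR mice, n=4 per group, dosed at 3 mg/kg. Intravenous dosing as a solution in 40% dimethylformamide; oral dosing as a suspension in 0.5% methyl cellulose. About 50 μl orbital-vein blood drawn at 0.083 (i.v. only), 0.25, 0.5, 1, 2, 4, 8 and 24 h. Plasma stored at −70°C.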"}, "[13]": {"system": "H226 cells", "experiment": "MTT cell viability assay", "format": "cell-based, human", "settings": "24 h", "how_it_was_run": "(§2)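 1×10^4 cells per well in 96-well plates; preincubated 1 h with laminin, then exposed to test compound for 24 h in serum-free medium. MTT (stock 5 mg/ml, diluted 10-fold) added for 30 min. Crystals dissolved in DMSO; absorbance read at […].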"}, "[14]": {"system": "WI-26 cells", "experiment": "Transwell cell migration assay", "format": "cell-based", "settings": "read-out: IC50 for inhibition of migration of WI-26"}, "[15]": {"biological_target": "37LRP (Homo sapiens, UniProt P08865)", "experiment": "SPR binding analysis", "how_it_was_run": "as §1"}, "[16]": {"system": "A549-RFP cells", "experiment": "A549-RFP left ventricle injection metastasis model", "format": "in vivo, mouse", "settings": "100 mg/kg oral once a day", "how_it_was_run": "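1×10^6 stable A549-RFP cells injected into the left ventricle of anaesthetised 6-week-old female BALB/cAnCr nude mice, n=10 per group. Test compound or 0.5% methyl cellulose given orally once daily from day 1 for 130 days. RFP signal of 5 random mice imaged by IVIS weekly, weeks 4–7. Body weight taken twice weekly for 50 days; survival followed to day 130.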"}, "[17]": {"system": "4T1 cells", "experiment": "4T1 mammary fat pad breast cancer metastasis model", "format": "in vivo, mouse", "settings": "oral, 100 and 300 mg/kg", "how_it_was_run": "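4×10^4 4T1 cells injected into the surgically exposed No. 2 mammary fat pad of anaesthetised 7-week-old female BALB/cAnCr mice. Primary tumours (100–150 mm³) resected on day 10. Groups of n=5 balanced by resected tumour weight. Test compound or 0.5% methyl cellulose given orally once daily from day 1 after resection. Lungs excised at day 28 post-injection, fixed in Bouin's solution, and pulmonary nodules counted.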"}, "[18]": {"system": "WI-26 cells", "experiment": "MTT cell viability assay", "format": "cell-based", "settings": "24 h", "how_it_was_run": "as §2"}, "[19]": {"biological_target": "T1, KRS–LR interaction", "experiment": "Comparison of YH16899 with BC-K01 across functional assays", "settings": "most of the assays tested"}, "[20]": {"biological_target": "KRS–AIMP2 (Homo sapiens, UniProt Q15046)", "sequence (Q15046 whole entry, the tested form may be a part)": "as the sequence (Q15046 whole entry) above", "sequence (Q13155 1-48 partner limits assumed)": "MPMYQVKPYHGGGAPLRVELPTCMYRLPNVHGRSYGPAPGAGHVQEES", "experiment": "Quantification of the KRS–AIMP2 interaction", "format": "binding", "settings": "0–100 μM", "how_it_was_run": "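AlphaScreen format. His-tagged KRS incubated overnight at 4°C with test compound (0–100 μM final). Ni-chelate donor beads (0.01 mg/ml final) added for 15 min. Acceptor beads (0.01 mg/ml final) and biotinylated AIMP2(1–48)–thioredoxin fusion then added for 1.5 h. Emission read at 520–620 nm, room temperature, triplicate.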"}},
  "data": [
    {"smiles": "CCC(C(=O)O)n1c(=NC(=O)c2ccc(C)cc2)sc2ccccc21", "note": "(centres unmarked) [BC-K01, 2-(2-{[4-(methyl)benzoyl]imino}benzothiazol-3-yl)butanoic acid]", "values": [
      {"measurement": "effect on cell migration", "setting": "[1]", "value": "suppressed"},
      {"measurement": "effect on cell invasion", "setting": "[2]", "value": "suppressed"},
      {"measurement": "inhibition of KRS–LR interaction without affecting KRS–AIMP2 and MRS–AIMP3 pairs", "setting": "[3]", "value": "specifically inhibited"},
      {"measurement": "effect on level of 67LR in the plasma membrane", "setting": "[4]", "value": "decreased the level of 67LR in the plasma membrane in a concentration-dependent manner"},
      {"measurement": "effect on binding of KRS and LR", "setting": "[5]", "value": "reduced the binding of the two proteins"},
      {"measurement": "effect on MMP-2", "setting": "[6]", "value": "suppressed the activity of MMP-2"}
    ]},
    {"smiles": "CCC(C(=O)O)n1c(=NC(=O)c2cccc(C(F)(F)F)c2)sc2cc(F)c(F)cc21", "note": "(centres unmarked) [YH16899, 2-(5,6-difluoro-2-{[3-(trifluoromethyl)benzoyl]imino}benzo[d]thiazol-3(2H)-yl)butanoic acid]", "values": [
      {"measurement": "IC50", "setting": "[1]; Homo sapiens, NCI-H226, 12 h, read-out: IC50 for inhibition of H226 migration", "value": "8.5 ± 2.1", "unit": "µM"},
      {"measurement": "effect on cellular protein synthesis", "setting": "[7]", "value": "little or no effect"},
      {"measurement": "effect on body weight", "setting": "[8]", "value": "without affecting body weight"},
      {"measurement": "reduction of pulmonary nodule formation", "setting": "[8]", "value": "approximately 70%"},
      {"measurement": "suppression of cell invasion", "setting": "[2]; H226 cells, Matrigel", "value": "approximately 85%"},
      {"measurement": "binding to KRS1–207 compared with KRS1–597 and KRS220–597", "setting": "[9]", "value": "preferential binding"},
      {"measurement": "effect on the catalytic activity of KRS", "setting": "[10]", "value": "little or no effect"},
      {"measurement": "side effects (hematological metrics and blood chemistry)", "setting": "[11]", "value": "few side effects"},
      {"measurement": "volume of distribution in vivo compared to BC-K01", "setting": "[12]", "value": "better volume of distribution"},
      {"measurement": "effect on cell viability", "setting": "[13]", "value": "did not affect the cell viability"},
      {"measurement": "effect on level of 67LR in the plasma membrane", "setting": "[4]", "value": "decreased the amount of membranous 67LR"},
      {"measurement": "IC50", "setting": "[14]", "value": "> 50", "unit": "µM"},
      {"measurement": "binding to 37LRP", "setting": "[15]", "value": "did not show significant binding"},
      {"measurement": "effect on body weight", "setting": "[16]", "value": "did not affect the body weight"},
      {"measurement": "survival", "setting": "[16]; followed up to 130 days", "value": "greatly enhanced survival"},
      {"measurement": "reduction of average radiance (photon imaging)", "setting": "[16]; up to 7 weeks", "value": "approximately 50%"},
      {"measurement": "effect on body weight", "setting": "[17]", "value": "little or no effect on body weight"},
      {"measurement": "inhibition of tumor metastases to the lungs", "setting": "[17]; once a day", "value": "approximately 60%"},
      {"measurement": "effect on cell viability", "setting": "[18]", "value": "did not affect the cell viability"},
      {"measurement": "effect on binding of KRS and LR", "setting": "[5]", "value": "hindered the interaction between the two proteins"},
      {"measurement": "improvement of IC50 compared to BC-K01", "setting": "[19]", "value": "3- to 6 fold"},
      {"measurement": "effect on MMP-2", "setting": "[6]", "value": "suppressed the induction of MMP-2"},
      {"measurement": "change in KRS binding affinity to AIMP2", "setting": "[20]", "value": "little or no change"}
    ]}
  ]
}
